Bioassay records: PubChem, The Scripps Research Institute Molecular Screening Center
Shown are actives, neighbours in structure and some others; about 2.9% of the full set was active somewhere.
CHO-K1 Ca antag: counter-screen for M1 antagonists: effect in parental CHO-K1 cells; ATP-induced calcium, Fluo-8 fluorescence; inhibition, % at 3 µM; 360,000 tested, 0.6% active; AID 602250;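 active = inhibition above a per-plate cutoff, the plate's mean sample inhibition plus 3 SD, cut at about 24% in these data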;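 also: 0% = DMSO plus EC80 ATP and 100% = DMSO alone without ATP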
OX1R antag-1: antagonists of human orexin 1 receptor (OX1R); O43613; OX1R-expressing cells, FRET antagonist read-out; inhibition, % at 6.6 µM; 330,000 tested, 1.8% active; in the data active = inhibition mostly above about 38%, no sharp cut-off; inactive = mostly below about 40%;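 also: 0% = agonist challenge alone and 100% = reference antagonist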
Target sequence (O43613 whole entry, looked up): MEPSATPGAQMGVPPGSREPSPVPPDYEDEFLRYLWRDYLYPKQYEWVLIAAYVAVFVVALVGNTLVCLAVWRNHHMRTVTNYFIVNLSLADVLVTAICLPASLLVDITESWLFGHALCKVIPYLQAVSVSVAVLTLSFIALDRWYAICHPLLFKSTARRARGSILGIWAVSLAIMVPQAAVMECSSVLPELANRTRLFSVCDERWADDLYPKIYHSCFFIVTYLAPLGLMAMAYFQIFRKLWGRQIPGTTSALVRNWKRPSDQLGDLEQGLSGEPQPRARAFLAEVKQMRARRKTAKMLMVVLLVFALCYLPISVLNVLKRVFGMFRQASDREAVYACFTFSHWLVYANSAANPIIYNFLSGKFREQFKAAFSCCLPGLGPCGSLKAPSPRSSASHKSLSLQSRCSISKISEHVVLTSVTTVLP
OX1R antag-2: blocks the human orexin 1 receptor; CHO/OX1R cells, Fluo-8 calcium fluorescence, orexin A; inhibition, % at 5 µM; 330,000 tested, 0.43% active; AID 434989;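 active = inhibition above its plate's threshold, mean inhibition of all tested compounds on the plate plus 3 SD, cut at about 37% in these data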;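 also: 0% = orexin A challenge wells and 100% = SB-334867-A antagonist wells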
M1 ag parental: M1 agonist counterscreen hit in parental CHO-K1 cells | 360,000 tested, 0.48% active | activation, % at 3 µM | Fluo-8 calcium fluorescence; scaled to maximal ATP response, vehicle zero; in the data active = activation above about 15%;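 also: untransfected CHO-K1 host cells lacking M1 receptor as counterscreen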
CHO parental Ca: signal in parental CHO cells, OX1R antagonist counter-screen. 330,000 tested, 0.63% active. inhibition, % at 5.6 µM. AID 463079. parental CHO-K1, ATP-induced calcium, Fluo-8 fluorescence;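 active = inhibition above that plate's mean sample inhibition plus 3 SD, cut at about 26% in these data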;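 also: 0% = ATP-challenged DMSO wells and 100% = DMSO wells without ATP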
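Material – parental CHO cells · Reagent – ATP stimulus · Compound – single nominal dose of 5.6 µM per compound · Detection – Fluo-8 fluorescence · Read-out basis – percent inhibition of calcium signal · Controls – ATP-challenged DMSO wells low, unchallenged DMSO wells high · Repeats – no replicates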
CHO-K1 Ca PAM: M1 PAM counterscreen hit in parental CHO-K1 cells; ATP EC20, Fluo-8 calcium fluorescence; 0% at ATP EC20, 100% at ATP max; activation, % at 3 µM; 360,000 tested, 0.02% active;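 active = activation above the run cutoff, the mean activation of all test compounds plus 3 SD, cut at about 40% in these data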;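 also: peak over basal fluorescence ratio in a 140 s read after ATP addition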
Active calls of the source: *; . = not tested or not shown.

SMILES	CHO-K1 Ca antag	OX1R antag-1	OX1R antag-2	M1 ag parental	CHO parental Ca	CHO-K1 Ca PAM
Cc1ccc(NC(=O)CCS(=O)(=O)c2cccc3nonc23)cc1	-10.6	42.5	-10.0	0.3	-9.3	6.9
Cc1cc(NC(=O)COC(=O)c2n[nH]c3ccccc23)no1	28.9*	2.9	-7.8	0.3	-3.0	-8.1
COc1ccc(N(C)C(=O)CCS(=O)(=O)c2cccc3nonc23)c(OC)c1	-12.9	60.9*	-20.2	0.2	0.9	-0.3
c1ccc(-c2nn3c(C4CCCCC4)nnc3s2)cc1	25.5*	28.5	-34.4	-0.5	-1.9	-6.6
O=[N+]([O-])c1c(Nc2ccccc2)ccc2nonc12	-20.2	63.6*	-2.5	0.3	0.6	-1.5
O=C(CCS(=O)(=O)c1ccccc1Cl)NC1CCCCCC1	-6.1	3.6	-20.1	0.6	-10.4	14.8
Cc1cc(NC(=O)c2ccc(-c3ccccc3[N+](=O)[O-])o2)no1	-15.9	27.1*	-10.8	1.6	1.2	3.6
CNc1ccc2c3c(cccc13)C(=O)N(C)C2=O	29.9*	9.1	87.9*	97.7*	78.6*	-12.6
OC1=C(O)c2nc3cc(F)ccc3nc21	-11.1	20.1	-0.9	1.3	1.1	26.4
C=CCNC(=O)c1cccc2c1C(=O)c1ccc(N3CCOCC3)cc1S2(=O)=O	-8.2	63.8*	-7.2	1.0	-6.3	-1.6
CCOc1ccc2nc(NC(=O)c3ccccn3)sc2c1	-11.3	47.2	11.5	1.8	6.8	25.1
CC(/C=N/NC(=O)c1cc(-c2ccc(C)o2)[nH]n1)=C\c1ccccc1	12.1	59.0*	2.1	0.3	-14.4	-10.7
CCOC(=O)c1nn(-c2ccc(Cl)cc2)c(=O)c(C#N)c1C	11.9	50.3*	-13.3	-0.3	11.1	-22.8
Cc1cc(C)cc(NC(=O)COC(=O)Cn2cnc3c2c(=O)n(C)c(=O)n3C)c1	-1.1	-3.8	11.9	-0.2	-10.4	-19.9
CCOC(=O)c1ccc(-c2ccc3oc(-c4ccsc4)cc(=O)c3c2)cc1F	-10.9	8.1	-31.2	0.9	-10.3	16.3
CCn1c(Cn2nnc(-c3ccccc3)n2)nnc1SCC(=O)Nc1cccc(C(C)=O)c1	-29.8	55.6*	8.2	2.5	-8.3	5.2
CCc1ccccc1NC(=O)COC(=O)C1CC(=O)N(c2ccc(F)cc2)C1 (stereo not drawn)	28.8*	4.4	-9.6	0.1	-4.8	-8.1
O=C(COC(=O)c1ccccc1NS(=O)(=O)c1ccc(Cl)cc1)NCc1ccccc1	5.5	49.4*	-26.1	0.0	-8.6	-6.9
CN(C)NC(=O)c1ccc([N+](=O)[O-])s1	14.5	66.8*	-19.4	-0.1	-9.2	-14.8
CCOC(=O)c1nn(-c2ccc(F)cc2)c(=O)c2c(N)scc12	-4.0	92.7	-4.2	0.1	-16.9	20.5
CS(=O)(=O)c1ccc(NCCc2ccccn2)c([N+](=O)[O-])c1	-0.8	52.2*	-16.9	0.9	-6.0	-8.9
COc1ccc2c(C)cc(SCC(=O)c3ccc4c(c3)OCO4)nc2c1	-14.2	39.6*	-14.7	0.0	-21.9	8.1
Cc1ccc(OCCNC(=O)Cc2ccc(S(=O)(=O)N3CCOCC3)s2)cc1	-4.8	14.1	-5.7	4.2	-6.7	14.7
Cn1c(N)c(C(=O)COC(=O)c2ccccc2C(=O)c2ccc(Cl)c([N+](=O)[O-])c2)c(=O)n(C)c1=O	-13.9	35.5*	11.9	0.2	-1.9	26.1
CN(C)C(/C=C/Nc1ccc(C#N)cc1)=C(C#N)C#N	-8.8	13.7	-1.3	1.2	-2.8	19.3
SMILES	CHO-K1 Ca antag	OX1R antag-1	OX1R antag-2	M1 ag parental	CHO parental Ca	CHO-K1 Ca PAM
COc1cccc(CN(C)C(=O)c2ccccc2Sc2ccccc2C#N)c1	-7.8	24.1	-20.7	5.4	-18.4	11.4
CCCCNC(=O)C1(C)CCN1C(=O)c1csnn1 (stereo not drawn)	-3.9	.	.	0.1	.	-3.3
CCN(CC)S(=O)(=O)c1csc(C(=O)Nc2ccccn2)c1	27.1*	5.2	-7.5	0.1	-22.3	-7.8
CN(CC(=O)Nc1cccc(F)c1)C(=O)c1ccccc1Sc1ccccc1C#N	-2.7	32.8*	14.0	4.6	-21.1	-9.6
O=C(COC(=O)c1ccc(O)cc1O)NC(=O)Cc1ccccc1	-1.5	.	.	18.4*	.	12.3
CC(=O)Nc1ccc(S(=O)(=O)NC2CC(=O)N(c3ccc(C)c(C)c3)C2)cc1 (stereo not drawn)	-13.2	17.8	-12.9	0.9	-16.7	15.2
